From ChEMBL document CHEMBL1150387, “Development and experimental validation of a docking strategy for the generation of kinase-targeted libraries” (J Med Chem, 2008) come the findings set out here.

Test [1] can be described thus: Inhibition of IRK at 10 uM by HTRF assay relative to control. An outline of the steps: (§1)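 HTRF kinase assay, one panel of kinases. Inhibitor stock 50 µM in 100% DMSO; tested at 10 µM. ATP and substrate at final levels near Km. Final buffer: 50 mM Hepes/NaOH pH 7.4, 40 µM Na3VO4, 0.005% Tween-20, 1 mM DTT, MnCl2 or MgCl2 at kinase-dependent levels. Started by adding ATP/substrate. Reaction run at room temperature, time varied by kinase. Detection mix in 50 mM Hepes pH 7.4, 0.1% BSA, 150 mM KF, incubated ≥1 h at room temperature. Activity expressed as % of uninhibited control; n=2.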

In test [2] the target is Vascular endothelial growth factor receptor 1 (Homo sapiens) (UniProt P17948). In words: Inhibition of FLT1 at 10 uM by HTRF assay relative to control. An outline of the steps:
as §1

Test [3] deals with Epidermal growth factor receptor (Homo sapiens) (UniProt P00533). Nature of the test: Inhibition of EGFR at 10 uM by HTRF assay relative to control. An outline of the steps: as §1
Chain of Epidermal growth factor receptor (Homo sapiens) (P00533 whole entry): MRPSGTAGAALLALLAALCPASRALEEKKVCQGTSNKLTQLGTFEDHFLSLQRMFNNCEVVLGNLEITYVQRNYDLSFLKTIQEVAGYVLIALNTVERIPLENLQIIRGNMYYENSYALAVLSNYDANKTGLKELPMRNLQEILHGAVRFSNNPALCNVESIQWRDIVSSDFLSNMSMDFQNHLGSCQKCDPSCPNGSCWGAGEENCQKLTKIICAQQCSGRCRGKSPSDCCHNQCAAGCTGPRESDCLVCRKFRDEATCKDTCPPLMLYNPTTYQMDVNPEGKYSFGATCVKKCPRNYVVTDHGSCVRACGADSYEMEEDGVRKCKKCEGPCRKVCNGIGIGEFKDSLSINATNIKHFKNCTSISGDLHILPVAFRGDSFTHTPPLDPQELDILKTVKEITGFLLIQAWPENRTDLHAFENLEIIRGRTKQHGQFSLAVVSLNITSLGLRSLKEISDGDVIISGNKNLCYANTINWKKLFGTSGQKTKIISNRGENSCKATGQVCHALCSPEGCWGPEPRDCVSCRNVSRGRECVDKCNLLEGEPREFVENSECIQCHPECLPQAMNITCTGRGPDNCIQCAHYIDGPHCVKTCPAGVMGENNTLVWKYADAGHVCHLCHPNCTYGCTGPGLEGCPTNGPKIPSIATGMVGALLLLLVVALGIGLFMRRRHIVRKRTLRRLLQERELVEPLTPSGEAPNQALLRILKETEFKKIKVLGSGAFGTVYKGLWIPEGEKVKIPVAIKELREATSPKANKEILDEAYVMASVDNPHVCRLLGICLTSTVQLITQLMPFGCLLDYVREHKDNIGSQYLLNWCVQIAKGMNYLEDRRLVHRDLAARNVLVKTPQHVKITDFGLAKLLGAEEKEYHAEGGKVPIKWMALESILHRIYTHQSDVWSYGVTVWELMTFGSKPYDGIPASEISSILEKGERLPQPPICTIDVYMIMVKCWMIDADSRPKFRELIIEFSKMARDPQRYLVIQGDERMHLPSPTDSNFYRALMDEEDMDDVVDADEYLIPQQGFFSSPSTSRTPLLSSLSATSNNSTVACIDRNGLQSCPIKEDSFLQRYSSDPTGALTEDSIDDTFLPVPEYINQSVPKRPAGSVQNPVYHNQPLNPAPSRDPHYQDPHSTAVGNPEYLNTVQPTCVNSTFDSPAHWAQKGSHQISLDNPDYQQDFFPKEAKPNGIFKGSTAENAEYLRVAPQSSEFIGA
For test [4], the target named is T1, Mitogen-activated protein kinase 12 (Homo sapiens) (UniProt P53778).
T1 sequence (whole entry): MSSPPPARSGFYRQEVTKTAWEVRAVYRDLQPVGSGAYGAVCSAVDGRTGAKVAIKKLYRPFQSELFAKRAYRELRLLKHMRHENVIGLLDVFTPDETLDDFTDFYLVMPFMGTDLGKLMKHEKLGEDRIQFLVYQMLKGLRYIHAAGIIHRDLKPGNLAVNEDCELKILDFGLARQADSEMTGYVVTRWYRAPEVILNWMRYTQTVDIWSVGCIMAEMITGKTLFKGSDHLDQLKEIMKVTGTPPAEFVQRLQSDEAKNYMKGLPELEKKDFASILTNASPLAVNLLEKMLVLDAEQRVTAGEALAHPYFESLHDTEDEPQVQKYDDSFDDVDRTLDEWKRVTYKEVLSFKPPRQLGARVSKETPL
In words: Inhibition of p38-gamma at 10 uM by HTRF assay relative to control. In a few lines:
as §1

Test [5] concerns the target Mitogen-activated protein kinase 14 (Homo sapiens) (UniProt Q16539). Nature of the test: Inhibition of p38alpha at 10 uM by HTRF assay relative to control. An outline of the steps: as §1
The target in test [6] is Mitogen-activated protein kinase 9 (Homo sapiens) (UniProt P45984). In words: Inhibition of JNK2 at 10 uM by HTRF assay relative to control. An outline of the steps:
as §1

Test [7] deals with Cyclin-dependent kinase 2 (Homo sapiens) (UniProt P24941). Nature of the test: Inhibition of CDK2 at 10 uM by HTRF assay relative to control. An outline of the steps: as §1
The target of test [8] is T2, Calcium/calmodulin-dependent protein kinase type IV (Homo sapiens) (UniProt Q16566).
T2 sequence (whole entry): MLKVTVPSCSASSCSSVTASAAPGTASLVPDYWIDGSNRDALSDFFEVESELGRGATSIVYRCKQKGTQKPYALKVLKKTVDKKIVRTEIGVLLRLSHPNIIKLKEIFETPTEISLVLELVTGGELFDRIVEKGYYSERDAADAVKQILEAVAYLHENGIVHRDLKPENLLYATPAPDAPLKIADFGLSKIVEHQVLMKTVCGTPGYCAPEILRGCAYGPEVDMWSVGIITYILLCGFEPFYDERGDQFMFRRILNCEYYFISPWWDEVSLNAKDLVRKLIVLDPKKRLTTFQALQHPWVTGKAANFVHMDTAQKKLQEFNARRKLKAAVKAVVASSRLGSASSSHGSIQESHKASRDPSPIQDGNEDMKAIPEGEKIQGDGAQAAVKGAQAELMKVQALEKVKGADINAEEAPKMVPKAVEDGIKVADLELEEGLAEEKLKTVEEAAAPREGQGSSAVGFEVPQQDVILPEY
In words: Inhibition of CaMK4 at 10 uM by HTRF assay relative to control. An outline of the steps:
as §1

Test [9] addresses Proto-oncogene tyrosine-protein kinase Src (Homo sapiens) (UniProt P12931). Nature of the test: Inhibition of Src at 10 uM by HTRF assay relative to control. An outline of the steps:
as §1

Test [10] deals with T3, Tyrosine-protein kinase JAK3 (Homo sapiens) (UniProt P52333).
T3 sequence (whole entry): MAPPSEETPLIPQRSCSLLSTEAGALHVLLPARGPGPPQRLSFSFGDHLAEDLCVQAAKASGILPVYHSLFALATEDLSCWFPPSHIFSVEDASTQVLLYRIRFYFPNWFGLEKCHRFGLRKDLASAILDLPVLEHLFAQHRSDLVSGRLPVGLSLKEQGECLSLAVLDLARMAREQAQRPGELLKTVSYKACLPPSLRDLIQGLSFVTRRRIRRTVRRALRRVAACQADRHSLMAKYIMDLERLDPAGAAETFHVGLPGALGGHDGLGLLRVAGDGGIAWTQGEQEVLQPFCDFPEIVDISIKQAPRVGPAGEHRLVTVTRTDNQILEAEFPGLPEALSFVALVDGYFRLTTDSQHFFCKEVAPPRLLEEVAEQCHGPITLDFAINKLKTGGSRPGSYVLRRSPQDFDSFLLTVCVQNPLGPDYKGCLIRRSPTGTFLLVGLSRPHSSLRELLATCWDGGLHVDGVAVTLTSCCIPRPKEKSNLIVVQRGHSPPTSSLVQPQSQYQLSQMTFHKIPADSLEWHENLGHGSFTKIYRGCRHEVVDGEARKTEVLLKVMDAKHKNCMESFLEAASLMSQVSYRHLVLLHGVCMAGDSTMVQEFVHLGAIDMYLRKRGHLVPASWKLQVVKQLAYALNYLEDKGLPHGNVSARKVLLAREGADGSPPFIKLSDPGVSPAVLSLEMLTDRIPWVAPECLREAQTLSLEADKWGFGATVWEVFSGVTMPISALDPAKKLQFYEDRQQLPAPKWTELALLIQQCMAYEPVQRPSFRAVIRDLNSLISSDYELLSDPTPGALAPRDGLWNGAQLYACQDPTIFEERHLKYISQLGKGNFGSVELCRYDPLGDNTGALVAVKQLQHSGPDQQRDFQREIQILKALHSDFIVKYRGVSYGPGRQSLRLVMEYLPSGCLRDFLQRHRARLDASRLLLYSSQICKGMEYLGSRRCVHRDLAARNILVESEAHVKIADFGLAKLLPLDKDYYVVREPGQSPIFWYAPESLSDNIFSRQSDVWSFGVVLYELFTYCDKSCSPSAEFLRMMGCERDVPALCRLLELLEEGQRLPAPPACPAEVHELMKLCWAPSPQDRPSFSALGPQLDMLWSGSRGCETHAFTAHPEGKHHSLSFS
In words: Inhibition of JAK3 at 10 uM by HTRF assay relative to control. In a few lines: as §1

Test [11] has as its target Protein-tyrosine kinase 6 (Homo sapiens) (UniProt Q13882). Nature of the test: Inhibition of Brk at 10 uM by HTRF assay relative to control. An outline of the steps: as §1

Chain of Vascular endothelial growth factor receptor 1 (Homo sapiens) (P17948 whole entry): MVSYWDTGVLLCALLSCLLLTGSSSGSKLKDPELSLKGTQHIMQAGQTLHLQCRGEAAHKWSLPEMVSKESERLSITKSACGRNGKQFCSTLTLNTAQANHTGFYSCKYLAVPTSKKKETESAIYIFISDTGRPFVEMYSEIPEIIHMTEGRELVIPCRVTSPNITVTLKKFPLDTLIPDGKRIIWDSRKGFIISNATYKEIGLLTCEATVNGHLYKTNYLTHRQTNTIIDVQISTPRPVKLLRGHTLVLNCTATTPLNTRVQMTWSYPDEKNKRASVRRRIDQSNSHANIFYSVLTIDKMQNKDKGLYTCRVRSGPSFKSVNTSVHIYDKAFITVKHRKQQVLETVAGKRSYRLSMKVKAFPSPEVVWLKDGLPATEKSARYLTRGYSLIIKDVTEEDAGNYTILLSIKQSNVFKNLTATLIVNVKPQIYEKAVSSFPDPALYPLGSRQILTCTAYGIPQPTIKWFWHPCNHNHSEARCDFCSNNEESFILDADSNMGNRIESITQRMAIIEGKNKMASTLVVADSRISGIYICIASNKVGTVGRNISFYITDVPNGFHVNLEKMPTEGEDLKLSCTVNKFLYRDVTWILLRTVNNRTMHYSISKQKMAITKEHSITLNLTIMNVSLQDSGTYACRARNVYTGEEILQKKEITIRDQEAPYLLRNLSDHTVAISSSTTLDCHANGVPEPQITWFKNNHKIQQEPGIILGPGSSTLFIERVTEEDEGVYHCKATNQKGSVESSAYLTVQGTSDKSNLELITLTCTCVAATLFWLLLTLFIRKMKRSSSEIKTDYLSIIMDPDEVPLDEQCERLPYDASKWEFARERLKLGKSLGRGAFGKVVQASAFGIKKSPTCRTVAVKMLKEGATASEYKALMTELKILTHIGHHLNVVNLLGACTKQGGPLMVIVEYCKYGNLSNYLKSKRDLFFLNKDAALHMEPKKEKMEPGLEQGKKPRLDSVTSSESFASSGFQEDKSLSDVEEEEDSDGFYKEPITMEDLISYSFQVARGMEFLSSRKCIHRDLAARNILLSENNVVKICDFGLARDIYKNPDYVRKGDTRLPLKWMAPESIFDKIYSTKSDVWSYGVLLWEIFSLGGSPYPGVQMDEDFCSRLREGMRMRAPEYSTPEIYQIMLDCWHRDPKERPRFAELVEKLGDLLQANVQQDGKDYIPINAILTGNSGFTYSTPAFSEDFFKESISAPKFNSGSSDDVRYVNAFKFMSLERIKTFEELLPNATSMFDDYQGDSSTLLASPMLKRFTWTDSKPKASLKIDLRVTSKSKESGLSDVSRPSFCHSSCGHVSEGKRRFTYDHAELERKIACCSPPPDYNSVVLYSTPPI
Chain of Mitogen-activated protein kinase 9 (Homo sapiens) (P45984 whole entry, looked up): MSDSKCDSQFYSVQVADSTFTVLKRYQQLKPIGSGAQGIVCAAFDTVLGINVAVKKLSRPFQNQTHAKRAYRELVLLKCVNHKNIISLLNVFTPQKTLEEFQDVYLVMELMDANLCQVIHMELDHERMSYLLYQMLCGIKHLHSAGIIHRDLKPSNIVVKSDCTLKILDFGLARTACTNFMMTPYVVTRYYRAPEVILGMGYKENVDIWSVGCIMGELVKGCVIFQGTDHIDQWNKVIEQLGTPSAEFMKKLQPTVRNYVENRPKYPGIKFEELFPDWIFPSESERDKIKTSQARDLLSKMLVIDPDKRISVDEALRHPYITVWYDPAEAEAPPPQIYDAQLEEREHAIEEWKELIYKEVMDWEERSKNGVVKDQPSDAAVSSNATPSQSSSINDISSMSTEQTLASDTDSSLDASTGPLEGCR
Chain of Protein-tyrosine kinase 6 (Homo sapiens) (Q13882 whole entry, looked up): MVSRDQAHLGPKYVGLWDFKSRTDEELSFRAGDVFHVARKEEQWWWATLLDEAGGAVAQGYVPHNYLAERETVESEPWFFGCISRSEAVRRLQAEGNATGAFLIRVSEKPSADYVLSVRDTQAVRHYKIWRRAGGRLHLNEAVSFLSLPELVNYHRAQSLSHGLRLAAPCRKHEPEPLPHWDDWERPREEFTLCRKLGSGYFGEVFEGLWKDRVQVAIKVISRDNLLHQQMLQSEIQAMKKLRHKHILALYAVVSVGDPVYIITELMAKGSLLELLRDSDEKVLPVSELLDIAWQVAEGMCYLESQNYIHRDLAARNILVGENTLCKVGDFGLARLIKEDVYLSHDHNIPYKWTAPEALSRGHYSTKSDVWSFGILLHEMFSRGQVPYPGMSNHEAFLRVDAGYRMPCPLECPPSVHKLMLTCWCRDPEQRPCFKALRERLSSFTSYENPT
Chain of Mitogen-activated protein kinase 14 (Homo sapiens) (Q16539 whole entry): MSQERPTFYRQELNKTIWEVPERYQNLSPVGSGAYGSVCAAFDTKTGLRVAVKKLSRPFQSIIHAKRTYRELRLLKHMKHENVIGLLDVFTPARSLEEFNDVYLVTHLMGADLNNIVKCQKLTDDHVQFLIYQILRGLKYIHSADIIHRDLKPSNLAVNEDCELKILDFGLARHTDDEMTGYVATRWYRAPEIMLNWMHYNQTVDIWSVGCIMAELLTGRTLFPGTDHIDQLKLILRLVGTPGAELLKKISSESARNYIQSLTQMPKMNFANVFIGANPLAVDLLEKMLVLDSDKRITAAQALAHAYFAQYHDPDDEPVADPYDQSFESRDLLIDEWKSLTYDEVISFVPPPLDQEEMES
Chain of Proto-oncogene tyrosine-protein kinase Src (Homo sapiens) (P12931 2-536 limits assumed): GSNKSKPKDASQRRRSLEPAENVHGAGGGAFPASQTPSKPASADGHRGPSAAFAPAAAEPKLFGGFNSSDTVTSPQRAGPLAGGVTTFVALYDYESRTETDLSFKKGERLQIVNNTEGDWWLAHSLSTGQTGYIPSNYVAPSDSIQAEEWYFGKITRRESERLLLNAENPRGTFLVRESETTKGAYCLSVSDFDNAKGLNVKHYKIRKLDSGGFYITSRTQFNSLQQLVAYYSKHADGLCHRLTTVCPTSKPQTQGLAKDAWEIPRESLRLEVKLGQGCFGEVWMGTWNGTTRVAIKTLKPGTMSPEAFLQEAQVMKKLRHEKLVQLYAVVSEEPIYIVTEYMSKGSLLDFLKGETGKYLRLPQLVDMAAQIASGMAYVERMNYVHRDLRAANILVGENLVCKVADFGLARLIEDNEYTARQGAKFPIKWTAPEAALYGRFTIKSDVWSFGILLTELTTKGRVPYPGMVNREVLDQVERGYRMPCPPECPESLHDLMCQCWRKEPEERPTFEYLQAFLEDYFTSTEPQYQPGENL

As for `COC[C@@H]1CCCN1C(=O)[C@@H]1CCCN1c1cc(Nc2cccc(OC)c2)nc(N)n1`, the inhibition in test [1] was 0%; in test [2], 3%; in [3], 2%; in test [4] it was 3%; in [5] it was 8%; in test [6], 2%. Further, the inhibition stood at 7% in test [7]; 0% in test [8]; 4% in test [9]; 0% in test [10]; 17% in [11].

As to `Cc1cccc(N(C)c2cc(N3CCN(C(=O)Cc4c[nH]c5ccccc45)CC3)ncn2)c1`, the inhibition in [1] was found to be 0%; in test [2], 0%; in [3], 0%; in [4], 3%; in test [5] it was 6%; in test [6], 5%. Moreover, the inhibition in test [7] amounted to 10%; in [8] it was 0%; in test [9], 0%; in test [10], 0%; in test [11], 16%.

For `Cc1cccc(N(C)c2cc(Nc3ccc(CC(=O)Nc4ccc5ncsc5c4)cc3)ncn2)c1`, the inhibition was 0% in [1]; 22% in [2]; 87% in test [3]; 0% in test [4]; 57% in test [5]; 5% in test [6]. Moreover, the inhibition was 4% in test [7]; 0% in test [8]; 6% in test [9]; 12% in test [10]; 29% in test [11].

Take `COC[C@@H]1CCCN1C(=O)C1CCCN1c1cc(Nc2cccc(Br)c2)ncn1` (some centres undefined): the inhibition in [1], in test [2], in [3], in test [4], in [5] and in test [6] was 0% each time. Besides, the inhibition worked out at 4% in [7]; 0% in test [8]; 3% in test [9]; 8% in test [10]; 3% in test [11].

Turning to `Cc1cccc(Nc2ncnc3c2CN(C(=O)c2ccc(N(C)C)c4ccccc24)CC3)c1`, the inhibition in test [1] is 0%; in test [2], 1%; in test [3], 31%; in test [4], 2%; in test [5], 1%; in test [6], 1%. Moreover, the inhibition in test [7] is 24%; in test [8] it was 0%; in test [9] it was 0%; in test [10], 0%; in test [11], 10%.

Consider `COc1cccc(Nc2cc(N3CCC[C@H]3C(=O)NCCc3ccc(O)cc3)nc(N)n2)c1`, for which the inhibition came to 0% in test [1]; 2% in test [2]; 0% in test [3]; 0% in test [4]; 8% in test [5]; 2% in [6]. Besides, the inhibition in test [7] came to 3%; in [8], 0%; in test [9], 2%; in [10] it was 0%; in [11] it was 14%.

Turning to `Cc1cccc(Nc2nccc3c2CN(C(=O)c2cc(C)n(C)c2C)CC3)c1`, the inhibition in test [1] worked out at 0%; in test [2], 0%; in test [3], 82%; in [4], 1%; in [5] it was 0%; in test [6], 3%. Also, the inhibition is 8% in [7]; 0% in test [8]; 0% in [9]; 0% in test [10]; 13% in test [11].

For the compound `O=C(COc1ccccc1)N1CCN(c2nccc(Nc3ccc4ncsc4c3)n2)CC1`, the inhibition is 0% in test [1]; 3% in test [2]; 81% in test [3]; 5% in test [4]; 7% in [5]; 44% in test [6]. The inhibition in test [7] was 8%; in test [8] it was 0%; in test [9], 13%; in test [10] it was 5%; in test [11] it was 54%.

With `CC(=O)CCCCC(=O)N1CCN(c2nccc(Oc3cccc(C)c3)n2)CC1`, the inhibition in test [1] worked out at 0%; in test [2] it was 1%; in test [3], 0%; in test [4], 0%; in [5], 10%; in test [6], 11%. The inhibition in [7] is 10%; in test [8], 0%; in test [9], 5%; in [10] it was 0%; in test [11], 3%.
